# Screening results (PubChem BioAssay)
# The list is not random: actives were taken first. Their share in the collection is about 3.1%.
# CHO parental Ca: counter-screen for OX1R antagonists: effect in parental CHO cells; parental CHO-K1, ATP-induced calcium, Fluo-8 fluorescence; inhibition, % at 5.6 µM; actives 0.63% (n = 330,000); AID 463079;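 active = inhibition above that plate's mean sample inhibition plus 3 SD, cut at about 26% in these data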;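 note: 0% = ATP-challenged DMSO wells and 100% = DMSO wells without ATP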
#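 Test system: untransfected parental CHO cell line; also added: ATP stimulus; dosing: 5.6 µM, single dose; signal: calcium-sensitive Fluo-8 fluorescence; measure: percent inhibition of ATP-evoked calcium rise, normalized to controls; benchmarks: low control ATP plus DMSO, high control DMSO only; replication: one well per compound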
# GPR7 antag: antagonists of human GPR7 (neuropeptides B/W receptor 1); AID 1861; inhibition, % at 4.4 µM; GPR7-expressing cells, fluorescence antagonist assay; actives 1.1% (n = 290,000); in the data active = inhibition above about 16%, passing the limit was not always enough;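 note: cells stimulated with the agonist NPW; 0% = agonist with vehicle and 100% = vehicle without agonist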
# GalR3 antag: antagonists of human GalR3; O60755; HEK293 GalR3-CNG cAMP membrane potential fluorescence; galR3 body fused to GalR1 C-terminus; inhibition, % at 3 µM; actives 0.44% (n = 360,000);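 active = inhibition above the screen-wide average plus 3 SD, cut at about 13% in these data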;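 note: forskolin and galanin both at EC90 stimulate the cells; cAMP rise reported by CNG channel membrane potential dye signal; 0% = forskolin plus galanin with DMSO and 100% = forskolin alone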
# OX1R antag-1: antagonists of human orexin 1 receptor; O43613; CHO/OX1R cells, Fluo-8 calcium fluorescence, orexin A; inhibition, % at 5 µM; actives 0.43% (n = 330,000); AID 434989;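 active = inhibition above its plate's threshold, mean inhibition of all tested compounds on the plate plus 3 SD, cut at about 37% in these data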;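 note: 0% = orexin A challenge wells and 100% = SB-334867-A antagonist wells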
# Target sequence (O43613 whole entry, looked up): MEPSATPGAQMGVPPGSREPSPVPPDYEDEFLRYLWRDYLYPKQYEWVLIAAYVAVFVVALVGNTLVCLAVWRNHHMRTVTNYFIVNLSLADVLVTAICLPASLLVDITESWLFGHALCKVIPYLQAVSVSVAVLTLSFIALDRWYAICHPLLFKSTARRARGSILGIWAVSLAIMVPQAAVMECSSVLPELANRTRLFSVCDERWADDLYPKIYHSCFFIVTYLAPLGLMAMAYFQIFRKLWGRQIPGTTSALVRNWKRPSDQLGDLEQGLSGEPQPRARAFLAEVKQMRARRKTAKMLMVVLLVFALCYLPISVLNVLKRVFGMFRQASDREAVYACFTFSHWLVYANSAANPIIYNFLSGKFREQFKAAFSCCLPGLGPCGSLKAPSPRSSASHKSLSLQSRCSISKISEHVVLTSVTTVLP
# OX1R antag-2: antagonists of human orexin 1 receptor (OX1R) | actives 1.8% (n = 330,000) | OX1R-expressing cells, FRET antagonist read-out | O43613 | inhibition, % at 6.6 µM; in the data active = inhibition mostly above about 38%, no sharp cut-off; inactive = mostly below about 40%;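 note: 0% = agonist challenge alone and 100% = reference antagonist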
# GPR7 antag conf: confirmation of human GPR7 antagonists | shares compounds with GPR7 antag | GPR7-expressing cells, calcium fluorescence antagonist mode | inhibition, % at 4.4 µM | actives 52% (n = 2,400); in the data active = inhibition above about 24%;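 note: stimulated with the GPR7 agonist NPW; 0% = agonist plus vehicle and 100% = vehicle alone without agonist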
# MCHR1 antagonist: counter-screen for GPR7 antagonists: antagonists of human MCHR1. shares compounds with GPR7 antag. MCHR1-expressing cells, fluorescence antagonist assay. inhibition, % at 4.4 µM. actives 62% (n = 2,400). AID 2148; in the data active = inhibition above about 22%;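 note: 0% = vehicle with agonist and 100% = vehicle without agonist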
# * marks the source's active call; other numbers are inactive results; . = not tested or not shown.
SMILES,CHO parental Ca,GPR7 antag,GalR3 antag,OX1R antag-1,OX1R antag-2,GPR7 antag conf,MCHR1 antagonist
COCCN=C1N[C@@H](c2ccc(Br)cc2)C(C(=O)OC)=C(C)N1Cc1ccccc1,-1,49*,-9,-13,4,65*,41*
COc1ccc2[nH]c3c4c(ccc3c2c1)C(=O)C=CC4=O,.,23*,-11,.,.,62*,80*
COC(=O)[C@]12CCCCC=C1N(Cc1cccc3ccccc13)C(=O)[C@H](CC(=O)N1CCN(C(=O)c3ccco3)CC1)C2,.,.,-6,.,.,.,.
Cc1ccc(NC(=O)Nc2ccc(F)cc2)cc1Cl,41*,28*,-5,36,61,9,52*
NC(=O)c1ncn([C@@H]2O[C@H](C(=O)N[C@H](Cc3ccccc3)C(=O)N3CCN(c4ccc(Cl)cn4)CC3)[C@@H](O)[C@H]2O)n1,.,.,-6,.,.,.,.
O=C(Cn1nc(-c2ccccc2)ccc1=O)Nc1ccc(-n2cnnn2)cc1,-2,27*,-4,8,28,12,41*
NCCSc1c(-c2ccccc2)[nH]c2ccccc12,-9,21*,.,-3,2,19,23*
CC(C)C(=O)Nc1ccc(NC(=O)CCc2ccccc2)cn1,-2,23*,1,-5,1,5,2
CCCCNC(=O)CN1C(=O)C(CC)Oc2ccc(Cl)cc21 (configuration not stated),-16,28*,-10,-32,29,16,25*
CCCN(CC(=O)Nc1ccc(F)c(F)c1F)CC(=O)Nc1c(Cl)cccc1Cl,-36,22*,-7,-16,10,25*,25*
CC1(C)CC(=O)C/C(=N/NC(=O)COc2ccc(Cl)cc2Cl)C1,-13,-13,-4,-24,8,.,.
CNS(=O)(=O)c1cccc(C(=O)OCC(=O)/C=C2/N(C)c3ccccc3C2(C)C)c1,30,-7,-7,12,10,.,.
Cn1c(Cc2cccc3ccccc23)nnc1SCc1ccc([N+](=O)[O-])cc1,-9,29*,-5,-19,6,1,15
COCCCNC(=O)C[C@H]1C[C@H](C(=O)N(C(C)C)C(C)C)[C@@]2(C)c3[nH]c4cc(CCC(=O)N(C)C)ccc4c3CCN2C1=O,-13,.,-4,-7,4,.,.
CC(C)CS(=O)(=O)C1=NN2C(=N)/C(=C\c3ccc(OC(=O)c4ccco4)cc3)C(=O)N=C2S1,-4,43*,1,-13,5,42*,34*
O=C(CSCc1nc2ccccc2[nH]1)Nc1ccc2ccccc2c1,-15,-12,6,11,25,.,.
CS(=O)(=O)c1ccc2nc(NC(=O)Cc3ccccc3)sc2c1,-8,-4,5,-14,14,.,.
O=S1(=O)N[C@@H](Cc2ccccc2)COc2cc(N3CCOCC3)ccc21,.,.,-6,.,.,.,.
CCCN(CC(=O)Nc1ccccc1OC)C(=O)Cn1[nH]c(=O)c2ccccc2c1=O,-22,.,-6,-22,7,.,.
CCC(C)(C)n1nnnc1C(c1ccccc1)N1CCN(Cc2ccccc2)CC1 (configuration not stated),-22,7,-1,-18,8,.,.
O=C(Nc1nc2ccsc2c(=O)s1)c1ccco1,1,-5,-2,-1,18,.,.
Cc1nn(-c2ccccc2)c(C)c1C(=O)OCC(=O)c1c(N)n(CC(C)C)c(=O)n(C)c1=O,26,0,-4,18,10,.,.
O=C1c2cccc(OCC(=O)N3CCCc4ccccc43)c2CCN1Cc1ccc(Br)cc1,-22,31*,-3,-15,25,35*,58*
Cc1ccc(NCC(=O)N/N=C/c2ccc(OC(=O)c3ccco3)cc2)cc1,-14,31*,-1,2,3,31*,11
N#C[C@H](N)[C@H]1O[C@@H](n2ccc(=O)[nH]c2=O)[C@H](O)[C@@H]1O,.,.,2,.,.,.,.
SMILES,CHO parental Ca,GPR7 antag,GalR3 antag,OX1R antag-1,OX1R antag-2,GPR7 antag conf,MCHR1 antagonist
CC1CCc2onc(C(=O)O)c2C1 (configuration not stated),6,24*,2,-2,9,9,-4
CS(=O)(=O)c1ccc2nc(NC(=O)Nc3ccccc3F)sc2c1,-8,59*,-7,-10,23,36*,16
CCOC(=O)CC(=O)CSc1nc(N)c(C#N)c(-c2ccc(Cl)cc2)c1C#N,9,-1,-7,2,15,.,.
O=c1c(/C=N/O)coc2ccc3ccccc3c12,-6,27*,-3,6,37,2,14
Cc1ccc(S(=O)(=O)N2CCCCC2CCNC(=O)C(=O)NCCc2ccco2)cc1 (configuration not stated),-23,.,2,9,48,.,.
CCOC(=O)N(NC(=O)C(O)(c1ccccc1)c1ccccc1)c1ccccc1,-25,31*,-3,-11,20,19,28*
CNC(=S)N1N=C(c2ccc(OC)cc2)CC1c1ccc(N(C)C)cc1 (configuration not stated),3,22*,-6,3,33,9,33*
COc1ccc(N(CC(=O)Nc2cccc(N(C)S(C)(=O)=O)c2)S(=O)(=O)c2ccc(F)cc2)cc1,-1,-7,-7,4,32,.,.
O=S1(=O)N[C@@H](Cc2ccccc2)COc2cc(NCCCN3CCOCC3)ccc21,.,.,-6,.,.,.,.
CCOC(=O)c1sc(NC(=O)CC(C)c2ccccc2)nc1C (configuration not stated),-7,34*,-15,-4,37,37*,28*
COc1cccc(CNC(=O)COC(=O)/C=C/c2ccc(SC)cc2)c1,-5,.,-4,6,6,.,.
CCCN(CC(=O)Nc1cccc(Br)c1)CC(=O)Nc1ccc(F)c(F)c1F,-16,23*,-4,-19,9,31*,47*
CCc1cc2c(nc1CC)CCCN2S(=O)(=O)c1c(C)noc1C,.,.,0,.,.,.,.
O=C(Nc1ccc(Br)cc1)Nc1ccccc1Cl,26,73*,-9,1,22,79*,63*
CC(C)C[C@H]1COc2cc(NCCCN3CCOCC3)ccc2S(=O)(=O)N1,.,.,2,.,.,.,.
CC1CCC(C(C)C)C(OCC(O)CN2CCCC(C)C2)C1 (configuration not stated),-4,32*,-4,-33,19,39*,25*
Cc1ccc(C(=O)c2oc3ccc(Cl)cc3c2NC(=O)CN2CCN(C)CC2)cc1,-10,24*,-3,-7,-7,29*,42*
COC(=O)/C(=C\c1ccc(O)cc1)c1nc2ccccc2[nH]1,-1,-4,-3,-12,11,.,.
